Measurements published in ChEMBL document CHEMBL4359917, “Design, synthesis, and biological evaluation of novel benzodiazepine derivatives as anticancer agents through inhibition of tubulin polymerization in vitro and in vivo” (Eur J Med Chem, 2019).
pIC50: −log10 of the molar value. Active and inactive are the calls of the source. No cut-off for these calls is given here.

Tests used:
[1] = system: HepG2; assay: Antiproliferative activity against human HepG2 cells assessed as cell growth inhibition measured after 48 hrs by MTT assay; format: functional, cell-based; conditions: HepG2, 48 h
Procedure, shortened: (§1)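 Cancer cell lines exposed to compounds for 48 h; viability read by MTT assay. IC50 reported as mean ± SD from at least three independent experiments.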

[2] = system: A549; assay: Induction of apoptosis in human A549 cells assessed as late apoptotic cells at 10 nM after 48 hrs by annexin V-FITC/propidium iodide staining based flow cytometry (reference value: 0.02 %); format: functional
Procedure, shortened: (§2)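 A549 cells treated at 1, 5 or 10 nM for 24 or 48 h, then analysed by flow cytometry. Quadrants: upper left necrotic, upper right late apoptotic, bottom left live, bottom right early apoptotic. Three experiments; representative results shown.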

[3] = system: A549; assay: Induction of apoptosis in human A549 cells assessed as live cells at 5 nM after 24 hrs by annexin V-FITC/propidium iodide staining based flow cytometry (reference value: 99.75 %); format: functional; procedure, shortened: as §2
[4] = system: A549; assay: Induction of apoptosis in human A549 cells assessed as live cells at 10 nM after 24 hrs by annexin V-FITC/propidium iodide staining based flow cytometry (reference value: 99.75 %); format: functional; procedure, shortened: as §2
[5] = system: A549; assay: Induction of apoptosis in human A549 cells assessed as early apoptotic cells at 5 nM after 24 hrs by annexin V-FITC/propidium iodide staining based flow cytometry (reference value: 0.19 %); format: functional; procedure, shortened: as §2
[6] = system: A549; assay: Antiproliferative activity against human A549 cells assessed as cell growth inhibition measured after 48 hrs by MTT assay; format: functional, cell-based; conditions: A549, 48 h; procedure, shortened: as §1
[7] = system: A549; assay: Induction of apoptosis in human A549 cells assessed as early apoptotic cells at 1 nM after 48 hrs by annexin V-FITC/propidium iodide staining based flow cytometry (reference value: 0.19 %); format: functional; procedure, shortened: as §2
[8] = Metabolic stability in Sprague-Dawley rat liver microsomes assessed as parent compound remaining after 90 mins in presence of NADPH by HPLC-UV-MS analysis; format: ADME, Microsome; conditions: read-out: Stability
Procedure, shortened: (§3)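 Compound incubated with rat liver microsomes in buffer containing an NADPH regenerating system. Percentage of parent remaining was determined at time points up to 180 min, and half-life was derived.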

[9] = system: A549; assay: Induction of apoptosis in human A549 cells assessed as late apoptotic cells at 5 nM after 48 hrs by annexin V-FITC/propidium iodide staining based flow cytometry (reference value: 0.02 %); format: functional; procedure, shortened: as §2
[10] = system: A549; assay: Induction of apoptosis in human A549 cells assessed as late apoptotic cells at 5 nM after 24 hrs by annexin V-FITC/propidium iodide staining based flow cytometry (reference value: 0.02 %); format: functional; procedure, shortened: as §2
[11] = system: A549; assay: Induction of apoptosis in human A549 cells assessed as early apoptotic cells at 1 nM after 24 hrs by annexin V-FITC/propidium iodide staining based flow cytometry (reference value: 0.19 %); format: functional; procedure, shortened: as §2
[12] = system: A549; assay: Induction of apoptosis in human A549 cells assessed as necrotic cells at 1 nM after 24 hrs by annexin V-FITC/propidium iodide staining based flow cytometry (reference value: 0.03 %); format: functional; procedure, shortened: as §2
[13] = in vitro; conditions: Sprague-Dawley, rat, liver microsomes
[14] = target: Tubulin (Sus scrofa, UniProt P02554+P02550); assay: (§4) Inhibition of porcine brain tubulin polymerization assessed as decrease in fluorescence intensity measured every 60 sec for 90 mins in presence of GTP by DAPI staining based fluorescence assay
Procedure, shortened: (§5)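 Purified unpolymerised tubulin in reaction buffer incubated at 37 °C without or with compound at 0.75-7.5 µM. Polymerisation was followed as a rise in fluorescence intensity, and IC50 was derived. Performed three times.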

[15] = target: Tubulin (Sus scrofa) (UniProt P02554+P02550); assay: as §4; procedure, shortened: as §5
Tubulin (Sus scrofa), sequence (P02550 whole entry, looked up): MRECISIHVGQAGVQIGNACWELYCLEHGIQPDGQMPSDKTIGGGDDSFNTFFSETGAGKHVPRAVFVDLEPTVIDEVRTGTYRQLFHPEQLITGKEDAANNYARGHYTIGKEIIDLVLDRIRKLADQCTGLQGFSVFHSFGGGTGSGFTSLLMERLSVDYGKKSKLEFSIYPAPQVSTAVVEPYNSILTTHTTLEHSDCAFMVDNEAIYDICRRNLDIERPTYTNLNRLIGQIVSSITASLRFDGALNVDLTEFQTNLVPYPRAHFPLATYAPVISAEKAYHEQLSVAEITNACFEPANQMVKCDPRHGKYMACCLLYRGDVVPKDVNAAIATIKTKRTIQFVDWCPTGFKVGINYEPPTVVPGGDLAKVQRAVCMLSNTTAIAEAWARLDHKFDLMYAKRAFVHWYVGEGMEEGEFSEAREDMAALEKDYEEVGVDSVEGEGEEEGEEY
Tubulin (Sus scrofa), sequence (P02554 whole entry, looked up): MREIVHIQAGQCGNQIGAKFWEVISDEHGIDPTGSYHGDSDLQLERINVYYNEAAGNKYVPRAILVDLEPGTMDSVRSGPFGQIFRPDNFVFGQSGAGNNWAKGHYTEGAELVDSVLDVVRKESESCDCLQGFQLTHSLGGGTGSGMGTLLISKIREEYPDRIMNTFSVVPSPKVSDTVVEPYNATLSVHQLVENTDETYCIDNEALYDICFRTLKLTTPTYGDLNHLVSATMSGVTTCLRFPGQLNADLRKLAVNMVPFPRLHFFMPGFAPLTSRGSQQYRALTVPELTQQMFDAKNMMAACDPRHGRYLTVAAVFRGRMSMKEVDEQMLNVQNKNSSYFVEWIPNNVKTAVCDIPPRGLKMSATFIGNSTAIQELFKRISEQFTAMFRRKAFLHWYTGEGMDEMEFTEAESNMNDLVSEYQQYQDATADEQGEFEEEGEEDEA

[16] = system: A549; assay: Induction of apoptosis in human A549 cells assessed as necrotic cells at 1 nM after 48 hrs by annexin V-FITC/propidium iodide staining based flow cytometry (reference value: 0.03 %); format: functional; procedure, shortened: as §2
[17] = system: HCT-116; assay: Antiproliferative activity against human HCT116 cells assessed as cell growth inhibition measured after 48 hrs by MTT assay; format: functional, cell-based; conditions: HCT-116, 48 h; procedure, shortened: as §1
[18] = system: A549; assay: Induction of apoptosis in human A549 cells assessed as early apoptotic cells at 5 nM after 48 hrs by annexin V-FITC/propidium iodide staining based flow cytometry (reference value: 0.19 %); format: functional; procedure, shortened: as §2
[19] = system: A549; assay: Induction of apoptosis in human A549 cells assessed as late apoptotic cells at 1 nM after 24 hrs by annexin V-FITC/propidium iodide staining based flow cytometry (reference value: 0.02 %); format: functional; procedure, shortened: as §2
[20] = Metabolic stability in Sprague-Dawley rat liver microsomes assessed as parent compound remaining after 150 mins in presence of NADPH by HPLC-UV-MS analysis; format: ADME, Microsome; conditions: Sprague-Dawley, liver microsomes, read-out: Stability; procedure, shortened: as §3
[21] = Metabolic stability in Sprague-Dawley rat liver microsomes assessed as parent compound remaining after 60 mins in presence of NADPH by HPLC-UV-MS analysis; format: ADME, Microsome; conditions: read-out: Stability; procedure, shortened: as §3
[22] = system: HeLa; assay: Antiproliferative activity against human HeLa cells assessed as cell growth inhibition measured after 48 hrs by MTT assay; format: functional, cell-based; procedure, shortened: as §1
[23] = system: A549; assay: Induction of apoptosis in human A549 cells assessed as early apoptotic cells at 10 nM after 24 hrs by annexin V-FITC/propidium iodide staining based flow cytometry (reference value: 0.19 %); format: functional; procedure, shortened: as §2
[24] = system: A549; assay: Disruption of microtubule organization in human A549 cells assessed as microtubule spindle shrunk at 1 to 10 nM measured after 24 hrs by immunofluorescence laser confocal microscopy analysis; format: functional, cell-based
Procedure, shortened: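 A549 cells plated in confocal dishes and exposed to DMSO or compound at 1, 5 or 10 nM for 24 h. Cells were fixed, immunostained for microtubules and imaged by laser confocal microscopy. Performed three times.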

[25] = system: A549; assay: Induction of apoptosis in human A549 cells assessed as necrotic cells at 5 nM after 48 hrs by annexin V-FITC/propidium iodide staining based flow cytometry (reference value: 0.03 %); format: functional; procedure, shortened: as §2
[26] = system: A549; assay: Induction of apoptosis in human A549 cells assessed as necrotic cells at 10 nM after 48 hrs by annexin V-FITC/propidium iodide staining based flow cytometry (reference value: 0.03 %); format: functional; procedure, shortened: as §2
[27] = system: A549; assay: Induction of apoptosis in human A549 cells assessed as late apoptotic cells at 1 nM after 48 hrs by annexin V-FITC/propidium iodide staining based flow cytometry (reference value: 0.02 %); format: functional; procedure, shortened: as §2
[28] = system: A549; assay: Cell cycle arrest in human A549 cells assessed as increase in cell accumulation at G2/M phase measured after 24 to 48 hrs by RNase/propidium iodide staining based flow cytometry analysis; format: functional
[29] = Metabolic stability in Sprague-Dawley rat liver microsomes assessed as parent compound remaining after 120 mins in presence of NADPH by HPLC-UV-MS analysis; format: ADME, Microsome; conditions: read-out: Stability; procedure, shortened: as §3
[30] = system: A549; assay: Induction of apoptosis in human A549 cells assessed as live cells at 10 nM after 48 hrs by annexin V-FITC/propidium iodide staining based flow cytometry (reference value: 99.75 %); format: functional; procedure, shortened: as §2
[31] = system: A549; assay: Induction of apoptosis in human A549 cells assessed as live cells at 1 nM after 48 hrs by annexin V-FITC/propidium iodide staining based flow cytometry (reference value: 99.75 %); format: functional; procedure, shortened: as §2
[32] = system: A549; assay: Induction of apoptosis in human A549 cells assessed as live cells at 1 nM after 24 hrs by annexin V-FITC/propidium iodide staining based flow cytometry (reference value: 99.75 %); format: functional; procedure, shortened: as §2

SMILES: COc1ccc2c(c1O)NC(=O)CN=C2c1cc(OC)c(OC)c([Se]C)c1
- pIC50 [1]: 7.90
- Activity [2]: 19.15%
- Activity [3]: 86.5%
- Activity [4]: 76.72%
- Activity [5]: 13.15%
- pIC50 [6]: 8.24
- Activity [7]: 13.64%
- remaining at 1.5 h [8]: 75.9%
- Activity [9]: 11.71%
- Activity [10]: 0.32%
- Activity [11]: 5.71%
- Activity [12]: 0.04%
- remaining at 3 h [13]: 50.4%
- IC50 [14]: 1650 nM
- inhibition [15]: Dose-dependent effect
- Activity [16]: 0.28%
- pIC50 [17]: 8.05
- Activity [18]: 28.68%
- Activity [19]: 0.17%
- remaining at 2.5 h [20]: 57.4%
- remaining at 1 h [21]: 86.3%
- pIC50 [22]: 8.08
- Activity [23]: 23.06%
- Activity [24]: Active
- Activity [25]: 2.28%
- Activity [26]: 3.61%
- Activity [27]: 3.25%
- Activity [28]: Dose-dependent effect
- remaining at 2 h [29]: 66.1%
- Activity [30]: 11.84%
- Activity [31]: 82.83%
- Activity [32]: 94.08%
